In ChEMBL document CHEMBL1165943, “Design and synthesis of new anticancer pyrimidines with multiple-kinase inhibitory effect” (Bioorg Med Chem, 2010):
Calls of active or inactive are those of the source. The rule behind the calls is not given here.

Key:
TK-10 = assay: Cytotoxicity against human TK10 cells assessed as cell growth at 0.001 uM after 48 hrs by sulforhodamine B assay; assay type: functional; settings: TK-10, 48 h, read-out: Activity
OVCAR-8 = assay: Cytotoxicity against human OVCAR8 cells assessed as cell growth at 0.001 uM after 48 hrs by sulforhodamine B assay; assay type: functional; settings: OVCAR-8, 48 h, read-out: Activity
MDA-MB-231 [1] = assay: Cytotoxicity against human MDA-MB-231 cells assessed as cell growth at 0.01 uM after 48 hrs by sulforhodamine B assay; assay type: functional; settings: MDA-MB-231, 48 h, read-out: Activity
U-251 [2] = assay: Growth inhibition of human U251 cells after 48 hrs by sulforhodamine B assay; assay type: functional, cell-based; settings: for CC50: read-out: LC50 (the source's name)
Procedure, shortened: (§1)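 Cells grown in RPMI 1640 with 5% FBS and 2 mM L-glutamine, seeded at 5,000–40,000 cells/well according to doubling time. After 24 h, time-zero plates are TCA-fixed. Five concentrations (10-fold or ½log dilutions, DMSO stocks) are applied for 48 h at 37 °C, 5% CO₂. Cells are TCA-fixed, SRB-stained and read at 515 nm. IC₅₀ is taken from [(Ti−Tz)/(C−Tz)]×100 = 50.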

NCI-H23 = assay: Cytotoxicity against human NCI-H23 cells assessed as cell growth at 1 uM after 48 hrs by sulforhodamine B assay; assay type: functional; settings: NCI-H23, 48 h, read-out: Activity
SF-268 = assay: Growth inhibition of human SF268 cells after 48 hrs by sulforhodamine B assay; assay type: functional, cell-based; settings: SF-268, 48 h; for CC50: read-out: LC50 (the source's name); procedure, shortened: as §1
COLO 205 [3] = assay: Growth inhibition of human COLO205 cells after 48 hrs by sulforhodamine B assay; assay type: functional, cell-based; settings: COLO 205, 48 h; for CC50: read-out: LC50 (the source's name)
Procedure, shortened: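 Five-dose SRB assay. Cells in RPMI 1640 with 5% FBS and 2 mM L-glutamine were seeded at 5,000–40,000 cells/well, with a TCA-fixed time-zero plate (Tz) taken at 24 h. Compound stocks were in DMSO, serially diluted 10-fold or ½-log to five concentrations, and incubated 48 h at 37 °C. Plates were stained with SRB and read at 515 nm. IC₅₀ was taken where [(Ti−Tz)/(C−Tz)]×100 = 50.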

UO-31 = assay: Growth inhibition of human UO31 cells after 48 hrs by sulforhodamine B assay; assay type: functional, cell-based; settings: UO-31, 48 h; for CC50: read-out: LC50 (the source's name); procedure, shortened: as §1
U-251 [4] = assay: Cytotoxicity against human U251 cells assessed as cell growth at 0.01 uM after 48 hrs by sulforhodamine B assay; assay type: functional; settings: U-251, 48 h, read-out: Activity
HOP-62 = assay: Cytotoxicity against human HOP62 cells assessed as cell growth at 100 nM after 48 hrs by sulforhodamine B assay; assay type: functional; settings: HOP-62, 48 h, read-out: Activity
UACC-62 = assay: Cytotoxicity against human UACC62 cells assessed as cell growth at 0.001 uM after 48 hrs by sulforhodamine B assay; assay type: functional; settings: UACC-62, 48 h, read-out: Activity
HCT-116 [5] = assay: Cytotoxicity against human HCT116 cells assessed as cell growth at 0.001 uM after 48 hrs by sulforhodamine B assay; assay type: functional; settings: HCT-116, 48 h, read-out: Activity
MDA-MB-231 [6] = assay: Cytotoxicity against human MDA-MB-231 cells assessed as cell growth at 0.001 uM after 48 hrs by sulforhodamine B assay; assay type: functional; settings: MDA-MB-231, 48 h, read-out: Activity
HCT-116 [7] = assay: Cytotoxicity against human HCT116 cells assessed as cell growth at 1 uM after 48 hrs by sulforhodamine B assay; assay type: functional; settings: HCT-116, 48 h, read-out: Activity
[8] = Cytotoxicity against human Hs 578T cells assessed as cell growth at 0.001 uM after 48 hrs by sulforhodamine B assay; assay type: functional; settings: read-out: Activity
RXF 393 = assay: Growth inhibition of human RXF393 cells after 48 hrs by sulforhodamine B assay; assay type: functional, cell-based; procedure, shortened: as §1
HCT-15 = assay: Growth inhibition of human HCT15 cells after 48 hrs by sulforhodamine B assay; assay type: functional, cell-based; settings: HCT-15, 48 h; for CC50: read-out: LC50 (the source's name); procedure, shortened: as §1
SK-MEL-5 = assay: Growth inhibition of human SK-MEL-5 cells after 48 hrs by sulforhodamine B assay; assay type: functional, cell-based; settings: for CC50: read-out: LC50 (the source's name); procedure, shortened: as §1
SNB-75 = assay: Cytotoxicity against human SNB75 cells assessed as cell growth at 0.01 uM after 48 hrs by sulforhodamine B assay; assay type: functional; settings: SNB-75, 48 h, read-out: Activity
HT-29 = assay: Cytotoxicity against human HT-29 cells assessed as cell growth at 0.001 uM after 48 hrs by sulforhodamine B assay; assay type: functional; settings: HT-29, 48 h, read-out: Activity
MOLT-4 [9] = assay: Cytotoxicity against human MOLT4 cells assessed as cell growth at 1 uM after 48 hrs by sulforhodamine B assay; assay type: functional; settings: MOLT-4, 48 h, read-out: Activity
K562 = assay: Cytotoxicity against human K562 cells assessed as cell growth at 1 uM after 48 hrs by sulforhodamine B assay; assay type: functional; settings: K562, 48 h, read-out: Activity
A549 = assay: Cytotoxicity against human A549 cells assessed as cell growth at 100 nM after 48 hrs by sulforhodamine B assay; assay type: functional; settings: A549, 48 h, read-out: Activity
Procedure, shortened: (§2)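 Cells grown in RPMI 1640 with 5% FBS and 2 mM L-glutamine, seeded at 5,000–40,000 cells/well by doubling time. Time-zero plates TCA-fixed after 24 h. Five concentrations (10-fold or half-log dilutions from DMSO stock) added; 48 h at 37 °C, 5% CO2. Cold TCA fixation (final 10%, 60 min, 4 °C), 0.4% SRB stain, dye solubilized in 10 mM trizma base, A515.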

[10] = Growth inhibition of human Hs 578T cells after 48 hrs by sulforhodamine B assay; assay type: functional, cell-based; settings: for CC50: read-out: LC50 (the source's name); procedure, shortened: as §1
KM12 = assay: Cytotoxicity against human KM12 cells assessed as cell growth at 10 uM after 48 hrs by sulforhodamine B assay; assay type: functional; settings: KM12, 48 h, read-out: Activity
T47D = assay: Growth inhibition of human T47D cells after 48 hrs by sulforhodamine B assay; assay type: functional, cell-based; procedure, shortened: as §1
COLO 205 [11] = assay: Cytotoxicity against human COLO205 cells assessed as cell growth at 0.001 uM after 48 hrs by sulforhodamine B assay; assay type: functional; settings: COLO 205, 48 h, read-out: Activity; procedure, shortened: as §2
MOLT-4 [12] = assay: Cytotoxicity against human MOLT4 cells assessed as cell growth at 100 nM after 48 hrs by sulforhodamine B assay; assay type: functional; settings: MOLT-4, 48 h, read-out: Activity

Compound: CC(=O)Nc1cccc(-c2ccc(-c3ccnc(NC(=O)Nc4cc(C(F)(F)F)cc(C(F)(F)F)c4)n3)cn2)c1.Cl
- growth at 0.001 µM (TK-10): 103%
- growth at 0.001 µM (OVCAR-8): 102%
- growth at 0.01 µM (MDA-MB-231 [1]): 93%
- GI50 (U-251 [2]; Homo sapiens, U-251, 48 h): 2 µM
- IC50 (U-251 [2]; Homo sapiens, U-251, 48 h): 2 µM
- TGI (U-251 [2]; Homo sapiens, U-251, 48 h): 5.32 µM
- CC50 (U-251 [2]; Homo sapiens, U-251, 48 h): 18.9 µM
- growth at 1 µM (NCI-H23): -16%
- GI50 (SF-268): 4.92 µM
- IC50 (SF-268): 4.92 µM
- TGI (SF-268): 23.9 µM
- CC50 (SF-268): 98.7 µM
- GI50 (COLO 205 [3]): 11 µM
- IC50 (COLO 205 [3]): 11 µM
- TGI (COLO 205 [3]): > 100 µM
- CC50 (COLO 205 [3]): > 100 µM
- GI50 (UO-31): 5.51 µM
- IC50 (UO-31): 5.51 µM
- TGI (UO-31): 23.2 µM
- CC50 (UO-31): 61.7 µM
- growth at 0.01 µM (U-251 [4]): 90%
- growth at 0.1 µM (HOP-62): 100%
- growth at 0.001 µM (UACC-62): 93%
- growth at 0.001 µM (HCT-116 [5]): 92%
- growth at 0.001 µM (MDA-MB-231 [6]): 102%
- growth at 1 µM (HCT-116 [7]): -35%
- growth at 0.001 µM [8]: 90%
- LC50 (RXF 393): inactive
- TGI (RXF 393): inactive
- IC50 (RXF 393; rxf 393): Not Active
- GI50 (HCT-15): 3.62 µM
- IC50 (HCT-15): 3.62 µM
- TGI (HCT-15): 15 µM
- CC50 (HCT-15): 45.1 µM
- GI50 (SK-MEL-5; Homo sapiens, SK-MEL-5, 48 h): 1.35 µM
- TGI (SK-MEL-5; Homo sapiens, SK-MEL-5, 48 h): 2.64 µM
- IC50 (SK-MEL-5; Homo sapiens, SK-MEL-5, 48 h, read-out: IC50): 1.35 µM
- CC50 (SK-MEL-5; Homo sapiens, SK-MEL-5, 48 h): 5.13 µM
- growth at 0.01 µM (SNB-75): 71%
- growth at 0.001 µM (HT-29): 106%
- growth at 1 µM (MOLT-4 [9]): 4%
- growth at 1 µM (K562): -1%
- growth at 0.1 µM (A549): 58%
- GI50 [10]: 7.52 µM
- IC50 [10]: 7.52 µM
- TGI [10]: > 100 µM
- CC50 [10]: > 100 µM
- growth at 10 µM (KM12): 100%
- GI50 (T47D): 0.619 µM
- IC50 (T47D): 0.619 µM
- LC50 (lethal concentration, 50% net cell kill) (T47D): > 100 µM
- TGI (T47D): 8.43 µM
- growth at 0.001 µM (COLO 205 [11]): 103%
- growth at 0.1 µM (MOLT-4 [12]): 69%

Compound: CC(=O)c1ccccc1-c1ccc(-c2ccnc(NC(=O)Nc3cc(N4CCOCC4)cc(C(F)(F)F)c3)n2)cn1
- growth at 0.001 µM (TK-10): 103%
- growth at 0.001 µM (OVCAR-8): 92%
- growth at 0.01 µM (MDA-MB-231 [1]): 99%
- TGI (U-251 [2]): > 100 µM
- GI50 (U-251 [2]; Homo sapiens, U-251, 48 h): 5.36 µM
- IC50 (U-251 [2]; Homo sapiens, U-251, 48 h): 34.9 µM
- CC50 (U-251 [2]; Homo sapiens, U-251, 48 h): > 100 µM
- growth at 1 µM (NCI-H23): 52%
- GI50 (SF-268): > 100 µM
- IC50 (SF-268): 40.2 µM
- TGI (SF-268): > 100 µM
- CC50 (SF-268): > 100 µM
- GI50 (COLO 205 [3]): > 63.2 µM
- IC50 (COLO 205 [3]): > 100 µM
- TGI (COLO 205 [3]): > 100 µM
- CC50 (COLO 205 [3]): > 100 µM
- GI50 (UO-31): > 5.46 µM
- IC50 (UO-31): > 100 µM
- TGI (UO-31): > 100 µM
- CC50 (UO-31): > 100 µM
- growth at 0.01 µM (U-251 [4]): 98%
- growth at 0.1 µM (HOP-62): 100%
- growth at 0.001 µM (UACC-62): 94%
- growth at 0.001 µM (HCT-116 [5]): 95%
- growth at 0.001 µM (MDA-MB-231 [6]): 101%
- growth at 1 µM (HCT-116 [7]): 69%
- growth at 0.001 µM [8]: 107%
- LC50 (RXF 393): inactive
- GI50 (RXF 393; Homo sapiens, RXF 393, 48 h): > 100 µM
- TGI (RXF 393; Homo sapiens, RXF 393, 48 h): 3.5 µM
- IC50 (RXF 393; Homo sapiens, RXF 393, 48 h, read-out: IC50): 1.27 µM
- GI50 (HCT-15): > 100 µM
- IC50 (HCT-15): > 100 µM
- TGI (HCT-15): > 100 µM
- CC50 (HCT-15): > 100 µM
- TGI (SK-MEL-5; Homo sapiens, SK-MEL-5, 48 h): > 100 µM
- CC50 (SK-MEL-5; Homo sapiens, SK-MEL-5, 48 h): > 100 µM
- IC50 (SK-MEL-5; sk-mel-5): Not Active
- growth at 0.01 µM (SNB-75): 100%
- growth at 0.001 µM (HT-29): 103%
- growth at 1 µM (MOLT-4 [9]): 86%
- growth at 1 µM (K562): 79%
- growth at 0.1 µM (A549): 92%
- GI50 [10]: > 100 µM
- IC50 [10]: 2.87 µM
- TGI [10]: > 100 µM
- CC50 [10]: > 100 µM
- growth at 10 µM (KM12): 82%
- GI50 (T47D): > 100 µM
- IC50 (T47D): > 100 µM
- LC50 (lethal concentration, 50% net cell kill) (T47D): > 100 µM
- TGI (T47D): > 100 µM
- growth at 0.001 µM (COLO 205 [11]): 109%
- growth at 0.1 µM (MOLT-4 [12]): 75%
